DENV2 CPE rescue – inhibitors of DENV2 cytopathic effect, primary screen, cell-based, plate reader, single concentration; DENV2-infected cells, cytopathic effect rescue; CPE inhibition, % at 9.99 µM; hit rate 1.7% among 350,000; in the data active = CPE inhibition above about 20%, passing the limit was not always enough; inconclusive = no clear call, values can overlap the other calls; tested in BHK-21 cells
FN deposit inh – inhibitors of fibronectin matrix deposition, primary screen, AH1F cells, Alexa488-fibronectin fluorescence, plate reader. hit rate 0.086% among 350,000. inhibition, % at 12.6 µM. AH1F fibroblasts, overnight. AID 743247, 2014;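 active = mean inhibition across replicates of 30% or more, regardless of how many single replicates reach that level; inconclusive = mean under 30% yet at least half of replicates reach 30%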
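Test system: AH1F fibroblast monolayer depositing Alexa488-labelled fibronectin into matrix. Input: 10000 cells per well. Technique: fluorescence, ex 485 nm, em 525 nm. Buffer or medium: DMEM plus 2% serum, read in PBS. Timing: 1 h cell adhesion before compound, then overnight fibronectin incubation. Compound: single dose, pinned. Read-out basis: inhibition from reduced deposited-fibronectin fluorescence.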
Casp6 inh – human caspase-6 inhibitors, primary screen, biochemical, VEID-R110 fluorescence, single point, set 2; P55212; hit rate 0.53% among 350,000; purified caspase-6, Z-VEID-R110 cleavage fluorescence; inhibition, % at 12.5 µM; AID 686996, 2013;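 active = mean inhibition across replicates at least about 35%, with every replicate also reaching that limit, limit read from the data; inconclusive = only one of the two criteria met; inactive = neither criterion met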
Target sequence (P55212 24-179 limits assumed): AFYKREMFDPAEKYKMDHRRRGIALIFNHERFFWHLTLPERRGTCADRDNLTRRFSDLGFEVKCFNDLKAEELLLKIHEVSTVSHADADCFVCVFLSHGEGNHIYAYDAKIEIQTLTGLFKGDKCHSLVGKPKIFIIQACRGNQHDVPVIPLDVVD
Target sequence (P55212 194-293 limits assumed): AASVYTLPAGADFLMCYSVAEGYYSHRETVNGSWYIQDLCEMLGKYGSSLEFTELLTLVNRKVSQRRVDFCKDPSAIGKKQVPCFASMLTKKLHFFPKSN
Xi reactivation – activators of inactive X chromosome reactivation, primary screen, imaging, XiGFP fibroblasts, GFP high-content imaging, set 2; XiGFP mouse fibroblasts, % GFP-positive cells imaging, 3 d; cells co-treated with 5-aza-dC sensitizer; scaled so ellipticine positive control = 100%; activation, % at 7.58 µM; hit rate 0.055% among 360,000;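 active = mean normalized replicate activation at least 10% and every replicate at or above 10%; inconclusive = only one of the two criteria met; inactive = mean below 10% and not all replicates reach 10%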
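System: SV40-immortalized XiGFP fibroblast cells, line 68-5-11 / Incubation: 3-day compound exposure, then 15 min fixation at room temperature / Compound: single concentration per compound, delivered by pin transfer / Buffer or medium: DMEM plus 5-aza-dC sensitizer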
CaV13 FRET inh – Primary screen for inhibitors of IQ motif and Ca2+-dependent inactivation inhibitor domain binding in CACNA1D, Förster resonance energy transfer in living cells, …. HEK cells, CFP/YFP FRET ICDI-IQ, plate reader, 10 min; percent FRET-ratio fall versus neutral wells. inhibition, % at 12.3 µM. hit rate 0.098% among 340,000;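 active = mean replicate inhibition of at least 30% and at least 1% of replicates passing that level; inconclusive = only one of the two criteria is met; inactive = neither criterion is met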
Numbers stand for hits; 0 = inactive; ? = inconclusive; - = not tested or not shown; ! = a repeat was not active. Only some compounds are listed: those with a hit (about 2% of all), similar ones and a draw of the others.

SMILES | DENV2 CPE rescue | FN deposit inh | Casp6 inh | Xi reactivation | CaV13 FRET inh
Cc1ccccc1-c1ccc(C2[C@@H]3CN(Cc4cocn4)C[C@H]2N3)cc1 (stereo partly drawn) | 0 | 0 | - | ? | -
COc1ccc(S(=O)(=O)N2C[C@@H](O)COC[C@@H]3O[C@@H](CC(=O)NCCN4CCCCC4)CC[C@H]32)cc1 | 0 | 0 | 0 | 0 | -
C[C@H](CO)N1C[C@H](C)[C@@H](CN(C)C(=O)C2CCOCC2)Oc2ncc(C3=CCCCC3)cc2C1=O | 45 | 0 | 0 | 0 | -
O=S(=O)(c1ccccc1F)N1CCCCN2[C@H](C1)[C@@H](c1ccc(-c3ccccc3)cc1)[C@@H]2CO | 0 | - | 0 | - | -
COc1ccc(S(=O)(=O)Nc2ccc3c(c2)CC(=O)N([C@H](C)CO)C[C@@H](C)[C@H](CN(C)Cc2ccc(-c4ccccc4)cc2)O3)cc1 | 57 | - | 0 | 0 | -
CCOC(=O)c1ccc2[nH]c3c(c2c1)CCCC3O (stereo not drawn) | 0 | 0 | 0 | 0 | 0
Cn1c(SCC(=O)Nc2nncs2)nnc1C1CC1 | ? | - | 35.8 | 0 | -
CN(C)C(=O)[C@@H]1[C@@H](CO)[C@@H]2Cn3c(ccc(C4=CCCC4)c3=O)[C@H]1N2S(=O)(=O)c1cn(C)cn1 | 22 | 0 | 0 | 0 | -
C[C@@H]1CN([C@H](C)CO)C(=O)c2cc(NS(=O)(=O)c3ccc(F)cc3)ccc2O[C@@H](C)CCCCO[C@@H]1CN(C)Cc1ccncc1 | 34 | 0 | 0 | 0 | -
COc1ccc2c3c(n(C)c2c1)[C@@H](CO)N(C)CC31CCN(S(C)(=O)=O)CC1 | - | - | - | 0 | -
O=C(CCN1CCCCC1)NCC[C@@H]1CC[C@H](NC(=O)C2CCC2)[C@@H](CO)O1 | 46 | - | 0 | 0 | -
CCCOc1ccccc1/C=C1\SC(N)=NC1=O | 0 | 0 | 0 | 0 | 43.5
COCC(=O)N1CC2(C1)[C@H](c1ccc(-c3cccc(C)c3)cc1)[C@H](CO)N2C(=O)C1CC1 | 49 | - | 0 | 0 | -
C[C@@H]1CN([C@H](C)CO)C(=O)c2cccc(NC(=O)c3ccc(-c4nccs4)cc3)c2O[C@@H]1CN(C)C(=O)Nc1ccc(F)cc1 | 62.9 | 0 | 0 | 0 | -
O=C(O)c1cccc(N2C(=O)c3cccc4cccc(c34)C2=O)c1 | 0 | 0 | 0 | 0 | 0
C[C@H](CO)N1C[C@H](C)[C@H](CN(C)C(=O)CC2CC2)Oc2ncc(-c3ccc(C#N)cc3)cc2C1=O | 0 | - | 0 | 0 | -
COc1ccc(S(=O)(=O)N(C)C[C@H]2OCCCC[C@@H](C)Oc3ccc(NS(=O)(=O)c4ccccc4)cc3C(=O)N([C@@H](C)CO)C[C@H]2C)cc1 | 56.4 | 0 | 0 | 0 | -
c1ccc2c(-c3csc(-c4ccncc4)n3)c[nH]c2c1 | 0 | 33 | 0 | 0 | 0
CC(C)CNC(=O)C1Nc2ccccc2C2C=CCC12 (stereo not drawn) | 63 | 0 | 0 | 0 | 0
CN[C@H]1C[C@H]2c3[nH]c4ccccc4c3CCN2C(=O)[C@H]1[C@H](C)O | 24 | - | 0 | 0 | 0
C[C@@H]1CN([C@H](C)CO)C(=O)c2cc(C#CCc3ccccc3)cnc2O[C@@H]1CN(C)C(=O)C1CC1 | 0 | - | 0 | 0 | -
O=C(CN1C(=O)S/C(=C/C=C/c2ccccc2)C1=O)Nc1ccc(C(=O)O)cc1 | 0 | 0 | 0 | 0 | 0
CN(C(=O)CSc1nnc(-c2cccs2)n1C1CC1)C1CCS(=O)(=O)C1 (stereo not drawn) | 37 | - | 0 | 0 | 0
COc1ccc(NC(=O)C2CCC(CNS(=O)(=O)c3cccs3)CC2)cc1 (stereo not drawn) | 0 | 0 | 0 | 0 | 31
CCOC(=O)c1c(-c2ccccc2)oc2ccc(OCC(=O)O)cc12 | 0 | 0 | 0 | 0 | 0
SMILES | DENV2 CPE rescue | FN deposit inh | Casp6 inh | Xi reactivation | CaV13 FRET inh
CC(C)NC(=O)Nc1ccc2c(c1)CC(=O)N([C@@H](C)CO)C[C@@H](C)[C@H](CN(C)S(C)(=O)=O)O2 | 0 | - | - | 0 | -
CC1CC(C)CN(CCCNC(=O)CCC(=O)N2CC(C)Oc3ccccc32)C1 (stereo not drawn) | 0 | 0 | 0 | 0 | 38.4
COc1ccccc1-c1cnc2c(c1)C(=O)N([C@@H](C)CO)C[C@@H](C)[C@H](CN(C)Cc1ccncc1)O2 | 0 | 0 | 0 | 0 | -
COCC(=O)N1C[C@H]2CON(C)[C@H]2C[C@H]1c1cccc(-c2ccc(C#N)cc2)c1 | 0 | 0 | 0 | - | 0
O=C(CSc1nnc(NC2CCCCC2)s1)Nc1ccc2c(c1)C(=O)c1ccccc1C2=O | 0 | 0 | 0 | 0 | 0
COc1ccc(-c2ccc3c(c2)O[C@H](CN(C)C)[C@H](C)CN([C@@H](C)CO)S3(=O)=O)cc1 | 0 | 0 | 0 | 0 | -
CC=Cc1ccc2n(c1=O)C[C@@H]1[C@@H](CO)[C@H](C(=O)N(C)C)[C@H]2N1CC1CCOCC1 (mixture of isomers) | 0 | - | 0 | 0 | -
CCc1ccccc1N(C(=O)c1ccco1)C(C(=O)NC1CCCC1)c1cccnc1 (stereo not drawn) | 54.5 | 0 | 0 | 0 | 0
CSc1nnc(-c2ccco2)c(-c2ccco2)n1 | - | 0 | 48 | - | 0
COc1ccc(-c2ccc3n(c2=O)C[C@H]2[C@H](CO)[C@@H](C(=O)NCCN4CCCCC4)N(C)[C@@H]32)cc1 | 34 | - | 0 | 0 | -
COc1ccc(NC(=S)NC(=O)/C=C/c2cccs2)cc1 | 0 | 0 | 0 | 0 | 0
C[C@@H]1CN([C@H](C)CO)C(=O)c2cc(NC(=O)Nc3ccc(C(F)(F)F)cc3)ccc2O[C@H]1CN(C)Cc1ccc(C(=O)Nc2ccccc2N)cc1 | 22.4 | - | 0 | 0 | -
COCc1cn(CC[C@H]2CC[C@H](NC(=O)Nc3ccc(OC)cc3)[C@H](CO)O2)nn1 | ? | - | 0 | 0 | -
O=C1C(Cl)=C(Nc2ccc(O)cc2)C(=O)c2ccccc21 | 0 | 0 | 0 | 0 | 0
Cc1cccc(S(=O)(=O)N2C[C@H](O)COC[C@@H]3O[C@H](CC(=O)NCc4ccncn4)CC[C@H]32)c1 | 0 | 0 | 0 | 0 | -
COC(=O)c1ccc(-c2ccc(C(c3c(C)[nH][nH]c3=O)c3c(C)[nH][nH]c3=O)o2)cc1 | 0 | 0 | 40 | 0 | 0

Screens deposited in PubChem by Broad Institute.
